Experimental data as given in ChEMBL document CHEMBL2151038, “Synthesis, characterization and biological evaluation of some novel 2,4-thiazolidinediones as potential cytotoxic, antimicrobial and antihyperglycemic agents” (Bioorg Med Chem Lett, 2012).
In brackets after ≈: the same amount, converted by molar mass.

Legend:
Proteus vulgaris = test: Antibacterial activity against Proteus vulgaris NCIM 2813 after 24 hrs by NCCLS agar well diffusion method; assay type: functional; settings: NCIM 2813, 24 h
Summary of the method: (§1)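 Nutrient agar seeded with 0.1 mL bacterial suspension (10⁵ CFU/mL in 0.85% saline). 6 mm wells filled with 0.1 mL compound. Plates in triplicate, 37 ± 0.5 °C for 24 h. MIC = lowest concentration giving complete growth inhibition.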

Rattus norvegicus [1] = test: Antihyperglycemic activity in streptozotocin-induced type 2 diabetic Wistar albino rat assessed as reduction in plasma glucose level at 30 mg/kg, po by glucometer; assay type: functional
Summary of the method: (§2)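 Wistar albino rats of either sex, 150–200 g, fasted 16 h. Diabetes induced by nicotinamide 150 mg/kg, then STZ 65 mg/kg in citrate buffer pH 4.5. Glucose confirmed after 48 h. Groups of six. Oral dosing as 0.25% sodium CMC suspension at 10, 30 or 50 mg/kg. Rosiglitazone was the reference. Retro-orbital plasma glucose measured by glucometer before dosing and at 1, 2, 4, 6, 8, 12 and 24 h. Results as mean ± SEM, compared by ANOVA, t-test and Dunnett's test.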

Penicillium chrysogenum = test: Antifungal activity against Penicillium chrysogenum NCIM 738 after 48 hrs by NCCLS agar well diffusion method; assay type: functional; settings: NCIM 738, 48 h
Summary of the method: (§3)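 Spore suspensions in sterile distilled water adjusted to 10⁶ CFU/mL, 0.1 mL spread on potato-dextrose agar. 6 mm wells received 0.1 mL compound in 1% DMSO (final 16–512 µg/mL). Controls: 1% DMSO and ketoconazole (16 µg/mL). Triplicate plates, 48 h at 28 ± 0.2 °C. MIC = lowest concentration completely inhibiting growth.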

Artemia salina = test: Cytotoxicity in brine shrimps larvae assessed as mortality after 24 hrs; assay type: functional; settings: read-out: ED50 (the source's name)
Summary of the method: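 Artemia salina nauplii hatched 38 h under constant aeration in sterile brine (sea salt 38 g/L, pH 8.5 with 1 N NaOH). Ten nauplii per vial were exposed to a range of compound concentrations at 37 °C for 24 h under incandescent light, alongside vehicle-treated controls. Survivors were counted, % lethality was taken from mean survivors versus control, and ED50 came from probit analysis.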

[2] = Toxicity in mouse assessed as changes in vital functions; assay type: organism-based; settings: in vivo
Aspergillus oryzae = test: Antifungal activity against Aspergillus oryzae NCIM 643 after 48 hrs by NCCLS agar well diffusion method; assay type: functional; settings: NCIM 643, 48 h; summary of the method: as §3
Aspergillus niger = test: Antifungal activity against Aspergillus niger NCIM 548 after 48 hrs by NCCLS agar well diffusion method; assay type: functional; settings: NCIM 548, 48 h; summary of the method: as §3
Micrococcus luteus = test: Antibacterial activity against Micrococcus luteus NCIM 2155 after 24 hrs by NCCLS agar well diffusion method; assay type: functional; settings: NCIM 2155, 24 h; summary of the method: as §1
Escherichia coli = test: Antibacterial activity against Escherichia coli NCIM 2065 after 24 hrs by NCCLS agar well diffusion method; assay type: functional; settings: NCIM 2065, 24 h; summary of the method: as §1
Pseudomonas aeruginosa = test: Antibacterial activity against Pseudomonas aeruginosa NCIM 2036 after 24 hrs by NCCLS agar well diffusion method; assay type: functional; settings: NCIM 2036, 24 h; summary of the method: as §1
Rattus norvegicus [3] = test: Antihyperglycemic activity in streptozotocin-induced type 2 diabetic Wistar albino rat assessed as reduction in plasma glucose level at 50 mg/kg, po by glucometer; assay type: functional; summary of the method: as §2
Candida albicans = test: Antifungal activity against Candida albicans NCIM 3102 after 48 hrs by NCCLS agar well diffusion method; assay type: functional; settings: NCIM 3102, 48 h; summary of the method: as §3
Bacillus pumilus = test: Antibacterial activity against Bacillus pumilus NCIM 2327 after 24 hrs by NCCLS agar well diffusion method; assay type: functional; settings: NCIM 2327, 24 h; summary of the method: as §1
Rattus norvegicus [4] = test: Antihyperglycemic activity in streptozotocin-induced type 2 diabetic Wistar albino rat assessed as reduction in plasma glucose level at 10 mg/kg, po by glucometer; assay type: functional; summary of the method: as §2
Bacillus subtilis = test: Antibacterial activity against Bacillus subtilis NCIM 2063 after 24 hrs by NCCLS agar well diffusion method; assay type: functional; settings: NCIM 2063, 24 h; summary of the method: as §1
Staphylococcus aureus = test: Antibacterial activity against Staphylococcus aureus NCIM 2079 after 24 hrs by NCCLS agar well diffusion method; assay type: functional; settings: NCIM 2079, 24 h; summary of the method: as §1
Klebsiella pneumoniae = test: Antibacterial activity against Klebsiella pneumoniae NCIM 5082 after 24 hrs by NCCLS agar well diffusion method; assay type: functional; settings: NCIM 5082, 24 h; summary of the method: as §1
Rattus norvegicus [5] = test: Antihyperglycemic activity in po dosed streptozotocin-induced type 2 diabetic Wistar albino rat assessed as reduction in plasma glucose level by glucometer; assay type: functional, organism-based; summary of the method: as §2

SMILES | MIC (Proteus vulgaris) [µg/mL] | Activity (Rattus norvegicus [1]) [mg/dL] | MIC (Penicillium chrysogenum) [µg/mL] | EC50 (Artemia salina) [µg/mL] | MTD [2] [mg/kg] | MIC (Aspergillus oryzae) [µg/mL] | MIC (Aspergillus niger) [µg/mL] | MIC (Micrococcus luteus) [µg/mL] | MIC (Escherichia coli) [µg/mL] | MIC (Pseudomonas aeruginosa) [µg/mL] | Activity (Rattus norvegicus [3]) [mg/dL] | MIC (Candida albicans) [µg/mL] | MIC (Bacillus pumilus) [µg/mL] | Activity (Rattus norvegicus [4]) [mg/dL] | MIC (Bacillus subtilis) [µg/mL] | MIC (Staphylococcus aureus) [µg/mL] | MIC (Klebsiella pneumoniae) [µg/mL] | Activity (Rattus norvegicus [5])
COc1ccc(C(=O)/C=C/c2ccc(/C=C3\SC(=O)NC3=O)cc2)cc1 | 64 (≈ 175 µM) | 37.04 | 128 (≈ 350 µM) | 16.2 (≈ 44.4 µM) | 2000 | 128 (≈ 350 µM) | 128 (≈ 350 µM) | 64 (≈ 175 µM) | 32 (≈ 87.6 µM) | 64 (≈ 175 µM) | 48.71 | 128 (≈ 350 µM) | 64 (≈ 175 µM) | 33.88 | 64 (≈ 175 µM) | 32 (≈ 87.6 µM) | 64 (≈ 175 µM) | Dose-dependent effect
COc1cc([C@@H]2c3cc4c(cc3[C@H](O)[C@H]3COC(=O)[C@H]23)OCO4)cc(OC)c1OC [PODOFILOX] |  |  |  | 3.61 (≈ 8.71 µM) |  |  |  |  |  |  |  |  |  |  |  |  |  | 
Nc1cccc(C(=O)/C=C/c2ccc(/C=C3\SC(=O)NC3=O)cc2)c1 | 256 (≈ 731 µM) | 15.36 | 256 (≈ 731 µM) | 33.2 (≈ 94.7 µM) | 2000 | 128 (≈ 365 µM) | 64 (≈ 183 µM) | 256 (≈ 731 µM) | 64 (≈ 183 µM) | 128 (≈ 365 µM) | 21.66 | 256 (≈ 731 µM) | 256 (≈ 731 µM) | 12.14 | 256 (≈ 731 µM) | 256 (≈ 731 µM) | 256 (≈ 731 µM) | Dose-dependent effect
O=C1NC(=O)/C(=C/c2ccc(/C=C/C(=O)c3cc(OCc4ccccc4)cc(OCc4ccccc4)c3)cc2)S1 | 32 (≈ 58.4 µM) | 26.87 | 16 (≈ 29.2 µM) | 26.8 (≈ 49 µM) | 2000 | 16 (≈ 29.2 µM) | 16 (≈ 29.2 µM) | 16 (≈ 29.2 µM) | 32 (≈ 58.4 µM) | 16 (≈ 29.2 µM) | 30.12 | 16 (≈ 29.2 µM) | 16 (≈ 29.2 µM) | 21.76 | 16 (≈ 29.2 µM) | 16 (≈ 29.2 µM) | 16 (≈ 29.2 µM) | Dose-dependent effect
O=C1NC(=O)/C(=C/c2ccc(/C=C/C(=O)c3ccccn3)cc2)S1 | 64 (≈ 190 µM) | 34.68 | 128 (≈ 381 µM) | 30.3 (≈ 90 µM) | 2000 | 64 (≈ 190 µM) | 64 (≈ 190 µM) | 32 (≈ 95.1 µM) | 64 (≈ 190 µM) | 128 (≈ 381 µM) | 43.72 | 64 (≈ 190 µM) | 64 (≈ 190 µM) | 22.78 | 128 (≈ 381 µM) | 64 (≈ 190 µM) | 64 (≈ 190 µM) | Dose-dependent effect
Cc1cccc(C(=O)/C=C/c2ccc(/C=C3\SC(=O)NC3=O)cc2)c1O | 32 (≈ 87.6 µM) | 43.14 | 256 (≈ 701 µM) | 33.1 (≈ 90.6 µM) | 2000 | 128 (≈ 350 µM) | 128 (≈ 350 µM) | 512 (≈ 1400 µM) | 64 (≈ 175 µM) | 64 (≈ 175 µM) | 49.99 | 64 (≈ 175 µM) | 128 (≈ 350 µM) | 36.76 | 64 (≈ 175 µM) | 128 (≈ 350 µM) | 64 (≈ 175 µM) | Dose-dependent effect
O=C1NC(=O)/C(=C/c2ccc(/C=C/C(=O)c3ccc4ccccc4c3)cc2)S1 | 512 (≈ 1330 µM) | 31.84 | 512 (≈ 1330 µM) | 48.1 (≈ 125 µM) | 2000 | 512 (≈ 1330 µM) | 512 (≈ 1330 µM) | 512 (≈ 1330 µM) | 512 (≈ 1330 µM) | 512 (≈ 1330 µM) | 36.93 | 512 (≈ 1330 µM) | 512 (≈ 1330 µM) | 23.75 | 512 (≈ 1330 µM) | 512 (≈ 1330 µM) | 512 (≈ 1330 µM) | Dose-dependent effect
